Legend:
[1] = target: PI3-kinase p110-alpha/p85-alpha (Homo sapiens, UniProt P42336); assay: Inhibition of full-length human P110alpha (1 to 1068 residues)/N-terminal GST-fused p85alpha (1 to 724 residues) expressed in baculovirus expression system by ADP Hunter assay; details: read-out: Ki(app)
[2] = target: CYP3A4 (Homo sapiens, UniProt P08684); assay: Inhibition of CYP3A4 (unknown origin) at 10 uM relative to control; assay type: ADME
Method in brief: (§1)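 CYP1A2, 2C9, 2C19, 2D6 and 3A4 inhibition measured at 10 µM test compound in duplicate; percent inhibition reported.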

[3] = target: Dual specificity mitogen-activated protein kinase kinase 1 (Homo sapiens) (UniProt Q02750); assay: Inhibition of wild-type human MEK1 (M1 to V393 residues) expressed in Sf9 insect cells at 1 uM using ERK2-K54R as substrate by filter binding method relative to control
Method in brief: (§2)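 Single-point screen at 1 µM in a 24-kinase panel run externally; each value is the average of two independent data points. The detailed assay conditions are given only on the provider's site.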

[4] = target: Ribosomal protein S6 kinase alpha-1 (Homo sapiens) (UniProt Q15418); assay: Inhibition of RPS6KA1 (unknown origin) at 1 uM relative to control
Method in brief: (§3)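 Kinase panel of 24 enzymes, each tested at 1 µM; percent inhibition reported as the average of two independent data points.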

[5] = target: Platelet-derived growth factor receptor alpha (Homo sapiens) (UniProt P16234); assay: Inhibition of recombinant human N-terminal GST/His6-tagged PDGFRalpha (Q551 to L1089 residues) expressed in Sf9 insect cells at 1 uM using TRK-C-derived peptide as substrate by filter binding method relative to control; method in brief: as §2
[6] = target: CYP2D6 (Homo sapiens, UniProt P10635); assay: Inhibition of CYP2D6 (unknown origin) at 10 uM relative to control; assay type: ADME; method in brief: as §1
[7] = target: Vascular endothelial growth factor receptor 2 (Homo sapiens) (UniProt P35968); assay: Inhibition of recombinant human N-terminal GST-tagged VEGFR2 (D807 to V1356 residues) expressed in Sf9 insect cells at 1 uM using Poly(Glu:Tyr)4:1 as substrate by filter binding method relative to control; method in brief: as §3
[8] = Permeability of the compound at 300 uL after 5 hrs by PAMPA; assay type: ADME; details: read-out: permeability
Method in brief: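 Pre-coated PAMPA plates with a tri-layer phospholipid membrane. Donor held compound in PBS at the highest concentration soluble in PBS; acceptor was PBS. Incubated 5 h at room temperature, with propranolol and sorafenib (10 µM) as high and low permeability controls. Donor and acceptor concentrations measured by LC-MS/MS; Pe (10^-6 cm/s) calculated from acceptor/equilibrium concentrations, 0.3 cm² area and well volumes.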

[9] = Inhibition of PI3K in serum-stimulated human U2OS cells assessed as decrease in AKT1 phosphorylation at S473 by C-ELISA; assay type: cell-based
Method in brief: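 U2OS osteosarcoma cells grown in 0.1% FBS, then serum-stimulated; endogenous phospho-Akt1 (Ser473) quantified by cell ELISA with chemiluminescent substrate. EC50 from sigmoid dose-response fit; two independent experiments in duplicate.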

[10] = test system: Serine/threonine-protein kinase B-raf (Homo sapiens), P15056 [V600E]; assay: Inhibition of recombinant human N-terminal GST/HIS6-tagged BRAF V600E mutant (Q417 to H766 residues) expressed in Sf9 insect cells at 1 uM using MEK1-KM as substrate by fliter binding assay relative to control; method in brief: as §3
[11] = target: Voltage-gated inwardly rectifying potassium channel KCNH2 (Homo sapiens, UniProt Q12809); assay: Inhibition of human ERG by Tracer Red dye based fluorescence polarization assay
Method in brief: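 hERG binding measured with Predictor hERG kit per kit instructions, read by fluorescence polarization.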

[12] = target: CYP2C19 (Homo sapiens, UniProt P33261); assay: Inhibition of CYP2C19 (unknown origin) at 10 uM relative to control; assay type: ADME; method in brief: as §1
[13] = target: Tyrosine-protein kinase JAK2 (Homo sapiens) (UniProt O60674); assay: Inhibition of recombinant human N-terminal GST/His6-tagged JAK2 (P717 to G1132 residues) expressed in Sf9 insect cells at 1 uM using TRK-C-derived peptide as substrate by filter binding method relative to control; method in brief: as §3
[14] = Stability in human liver microsomes assessed as parent compound remaining at 0.5 uM after 30 mins by LC-MS/MS analysis; assay type: ADME, microsome; details: read-out: Stability
Method in brief: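 Single time-point stability assay: 0.5 µM compound, 0.5 mg/ml human or mouse liver microsomes in 0.1 M potassium phosphate pH 7.4, with NADPH-regenerating system, 30 min at 37 °C with shaking. Reaction quenched with acetonitrile/0.1% formic acid and centrifuged; supernatant analysed by LC-MS/MS. Reported as percent remaining; duplicates.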

[15] = target: PI3K p110 beta/p85 alpha (Homo sapiens, UniProt P42338); assay: Inhibition of p110beta/85alpha (unknown origin) using PIP2 as substrate by HTRF assay; assay type: protein-complex assay; details: read-out: Ki(app)
[16] = target: Dual specificity tyrosine-phosphorylation-regulated kinase 1A (Homo sapiens) (UniProt Q13627); assay: Inhibition of DYRK1A (unknown origin) at 1 uM relative to control; method in brief: as §3
[17] = target: T1, CYP1A2 (Homo sapiens, UniProt P05177); assay: Inhibition of CYP1A2 (unknown origin) at 10 uM relative to control; assay type: ADME; method in brief: as §1
T1 sequence (P05177 whole entry): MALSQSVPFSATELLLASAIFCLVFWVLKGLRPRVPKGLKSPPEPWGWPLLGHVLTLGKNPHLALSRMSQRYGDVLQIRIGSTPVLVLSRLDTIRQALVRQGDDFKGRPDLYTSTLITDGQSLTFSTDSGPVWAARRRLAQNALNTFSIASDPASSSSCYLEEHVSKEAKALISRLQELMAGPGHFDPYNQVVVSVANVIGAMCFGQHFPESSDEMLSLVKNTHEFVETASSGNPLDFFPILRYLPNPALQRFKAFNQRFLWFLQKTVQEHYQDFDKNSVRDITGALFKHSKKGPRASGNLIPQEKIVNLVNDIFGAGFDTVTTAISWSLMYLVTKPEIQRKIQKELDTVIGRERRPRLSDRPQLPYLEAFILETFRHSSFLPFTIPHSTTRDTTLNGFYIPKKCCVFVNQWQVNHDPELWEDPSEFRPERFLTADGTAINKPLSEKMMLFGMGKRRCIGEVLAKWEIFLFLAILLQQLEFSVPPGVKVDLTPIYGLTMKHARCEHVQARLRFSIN

[18] = target: Phosphatidylinositol 4,5-bisphosphate 3-kinase catalytic subunit gamma isoform (Homo sapiens, UniProt P48736); assay: Inhibition of recombinant full-length human N-terminal His6-tagged p110gamma expressed in baculovirus infected Sf21 insect cells using PIP2 as substrate by HTRF assay; details: read-out: Ki(app)
[19] = target: Casein kinase I isoform alpha (Homo sapiens) (UniProt P48729); assay: Inhibition of recombinant human N-terminal GST/HIS6-tagged CK1alpha (M1 to F365 residues) expressed in Sf9 insect cells at 1 uM using casein as substrate by fliter binding assay relative to control; method in brief: as §3
[20] = target: PI3-kinase p110-delta/p85-alpha (Homo sapiens, UniProt O00329); assay: Inhibition of recombinant human full-length N-terminal His6-tagged p110delta/human full-length p85alpha expressed in baculovirus infected Sf21 insect cells using PIP2 as substrate by HTRF assay; details: read-out: Ki(app)
Sequence of PI3-kinase p110-delta/p85-alpha (P27986 whole entry): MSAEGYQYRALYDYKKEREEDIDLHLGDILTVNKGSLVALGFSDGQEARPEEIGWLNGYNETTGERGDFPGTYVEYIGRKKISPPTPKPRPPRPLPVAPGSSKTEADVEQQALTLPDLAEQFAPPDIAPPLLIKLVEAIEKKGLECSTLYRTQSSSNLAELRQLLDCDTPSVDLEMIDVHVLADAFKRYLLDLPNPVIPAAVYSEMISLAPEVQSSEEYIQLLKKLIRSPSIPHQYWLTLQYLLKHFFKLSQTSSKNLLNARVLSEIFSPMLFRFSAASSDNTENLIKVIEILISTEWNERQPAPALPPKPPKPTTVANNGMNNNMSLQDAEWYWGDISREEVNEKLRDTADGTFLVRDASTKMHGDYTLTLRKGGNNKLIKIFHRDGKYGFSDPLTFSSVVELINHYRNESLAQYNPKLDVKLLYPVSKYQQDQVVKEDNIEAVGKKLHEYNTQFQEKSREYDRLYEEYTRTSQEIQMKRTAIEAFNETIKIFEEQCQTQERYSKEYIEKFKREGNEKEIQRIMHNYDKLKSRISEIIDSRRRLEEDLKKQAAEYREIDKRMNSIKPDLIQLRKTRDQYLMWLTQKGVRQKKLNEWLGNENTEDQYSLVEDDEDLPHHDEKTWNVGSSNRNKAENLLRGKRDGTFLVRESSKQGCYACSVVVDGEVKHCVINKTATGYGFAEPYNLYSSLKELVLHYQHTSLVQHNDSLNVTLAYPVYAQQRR
Sequence of PI3-kinase p110-delta/p85-alpha (O00329 whole entry): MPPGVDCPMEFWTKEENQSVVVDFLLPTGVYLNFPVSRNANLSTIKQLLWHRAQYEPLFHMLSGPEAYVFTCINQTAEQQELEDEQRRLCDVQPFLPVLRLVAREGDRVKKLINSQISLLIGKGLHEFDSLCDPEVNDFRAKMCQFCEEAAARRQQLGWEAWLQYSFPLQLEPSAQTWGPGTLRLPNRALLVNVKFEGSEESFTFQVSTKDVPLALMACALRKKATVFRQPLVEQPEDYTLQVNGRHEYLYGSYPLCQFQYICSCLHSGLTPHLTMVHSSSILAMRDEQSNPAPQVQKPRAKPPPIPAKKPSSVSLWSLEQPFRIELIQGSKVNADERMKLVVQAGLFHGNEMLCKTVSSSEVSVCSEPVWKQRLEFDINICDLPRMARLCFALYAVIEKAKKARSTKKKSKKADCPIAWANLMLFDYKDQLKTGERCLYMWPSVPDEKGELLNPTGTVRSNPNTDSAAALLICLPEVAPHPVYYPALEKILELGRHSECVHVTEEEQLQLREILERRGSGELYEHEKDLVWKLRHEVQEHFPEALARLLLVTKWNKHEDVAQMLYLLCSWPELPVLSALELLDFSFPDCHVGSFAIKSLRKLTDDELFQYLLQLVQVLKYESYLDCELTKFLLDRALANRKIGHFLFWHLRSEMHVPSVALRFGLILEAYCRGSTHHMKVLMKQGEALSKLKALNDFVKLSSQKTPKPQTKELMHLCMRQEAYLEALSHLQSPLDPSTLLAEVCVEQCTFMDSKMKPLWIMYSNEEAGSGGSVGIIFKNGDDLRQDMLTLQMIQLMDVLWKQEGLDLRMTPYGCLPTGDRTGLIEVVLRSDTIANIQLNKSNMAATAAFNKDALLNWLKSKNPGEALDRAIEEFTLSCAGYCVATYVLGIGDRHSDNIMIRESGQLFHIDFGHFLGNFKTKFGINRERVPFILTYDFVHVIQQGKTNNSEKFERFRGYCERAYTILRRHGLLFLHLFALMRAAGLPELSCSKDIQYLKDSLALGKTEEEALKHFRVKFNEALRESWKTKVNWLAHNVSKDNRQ

Sequence of Tyrosine-protein kinase JAK2 (Homo sapiens) (O60674 whole entry, the tested form may be a part): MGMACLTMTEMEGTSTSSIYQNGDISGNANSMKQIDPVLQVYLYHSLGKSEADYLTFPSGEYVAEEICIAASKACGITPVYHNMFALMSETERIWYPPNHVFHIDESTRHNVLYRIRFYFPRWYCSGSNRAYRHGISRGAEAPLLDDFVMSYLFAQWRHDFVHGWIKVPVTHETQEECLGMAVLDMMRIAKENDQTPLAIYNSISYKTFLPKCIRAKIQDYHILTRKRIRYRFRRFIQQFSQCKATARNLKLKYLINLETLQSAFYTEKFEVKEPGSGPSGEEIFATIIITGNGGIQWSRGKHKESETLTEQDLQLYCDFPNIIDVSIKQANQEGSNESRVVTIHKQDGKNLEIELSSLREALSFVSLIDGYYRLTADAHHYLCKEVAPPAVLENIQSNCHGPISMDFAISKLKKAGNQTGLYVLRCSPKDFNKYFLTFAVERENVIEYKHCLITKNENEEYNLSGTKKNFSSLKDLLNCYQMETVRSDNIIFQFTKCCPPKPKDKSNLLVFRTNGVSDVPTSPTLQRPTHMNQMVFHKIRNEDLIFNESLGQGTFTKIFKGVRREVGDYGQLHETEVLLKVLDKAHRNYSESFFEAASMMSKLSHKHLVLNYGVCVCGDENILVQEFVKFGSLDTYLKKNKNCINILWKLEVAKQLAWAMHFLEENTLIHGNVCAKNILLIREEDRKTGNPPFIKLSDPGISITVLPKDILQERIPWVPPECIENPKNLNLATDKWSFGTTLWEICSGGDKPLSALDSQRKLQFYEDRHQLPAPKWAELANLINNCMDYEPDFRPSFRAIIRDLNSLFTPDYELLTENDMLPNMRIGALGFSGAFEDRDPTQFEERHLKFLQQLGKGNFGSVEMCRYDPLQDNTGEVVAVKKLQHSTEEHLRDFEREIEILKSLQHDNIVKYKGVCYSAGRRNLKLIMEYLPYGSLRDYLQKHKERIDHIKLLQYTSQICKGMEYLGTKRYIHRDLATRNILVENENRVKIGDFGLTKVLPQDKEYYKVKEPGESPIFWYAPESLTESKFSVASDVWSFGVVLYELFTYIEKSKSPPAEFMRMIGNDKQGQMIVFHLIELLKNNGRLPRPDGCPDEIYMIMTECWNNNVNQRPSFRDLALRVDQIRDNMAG
Sequence of Dual specificity mitogen-activated protein kinase kinase 1 (Homo sapiens) (Q02750 whole entry, the tested form may be a part): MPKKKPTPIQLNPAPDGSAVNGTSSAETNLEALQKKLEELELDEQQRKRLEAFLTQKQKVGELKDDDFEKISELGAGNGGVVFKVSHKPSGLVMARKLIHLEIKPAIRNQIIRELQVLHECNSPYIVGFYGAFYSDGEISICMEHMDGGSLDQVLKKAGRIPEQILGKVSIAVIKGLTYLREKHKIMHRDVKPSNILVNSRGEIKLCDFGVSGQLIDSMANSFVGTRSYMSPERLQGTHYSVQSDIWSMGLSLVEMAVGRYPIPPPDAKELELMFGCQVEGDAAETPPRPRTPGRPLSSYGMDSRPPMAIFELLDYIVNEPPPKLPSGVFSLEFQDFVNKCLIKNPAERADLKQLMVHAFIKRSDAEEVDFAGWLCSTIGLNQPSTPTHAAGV
Sequence of CYP3A4 (P08684 whole entry): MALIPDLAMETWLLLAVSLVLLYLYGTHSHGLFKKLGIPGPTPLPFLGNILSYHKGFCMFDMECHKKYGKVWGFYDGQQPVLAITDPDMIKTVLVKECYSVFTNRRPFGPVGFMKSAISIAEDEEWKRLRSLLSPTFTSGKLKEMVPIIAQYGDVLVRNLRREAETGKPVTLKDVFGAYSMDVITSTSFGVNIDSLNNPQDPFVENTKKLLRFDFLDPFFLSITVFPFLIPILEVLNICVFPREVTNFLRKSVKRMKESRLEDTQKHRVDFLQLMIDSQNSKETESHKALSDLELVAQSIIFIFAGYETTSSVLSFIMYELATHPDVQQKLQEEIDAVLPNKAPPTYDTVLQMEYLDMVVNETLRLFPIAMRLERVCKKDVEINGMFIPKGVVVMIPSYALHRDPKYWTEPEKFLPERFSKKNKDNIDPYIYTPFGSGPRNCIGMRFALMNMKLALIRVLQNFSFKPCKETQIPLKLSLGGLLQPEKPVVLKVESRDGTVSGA
Sequence of Serine/threonine-protein kinase B-raf (Homo sapiens), P15056 [V600E] (P15056 whole entry V600E, the tested form may be a part): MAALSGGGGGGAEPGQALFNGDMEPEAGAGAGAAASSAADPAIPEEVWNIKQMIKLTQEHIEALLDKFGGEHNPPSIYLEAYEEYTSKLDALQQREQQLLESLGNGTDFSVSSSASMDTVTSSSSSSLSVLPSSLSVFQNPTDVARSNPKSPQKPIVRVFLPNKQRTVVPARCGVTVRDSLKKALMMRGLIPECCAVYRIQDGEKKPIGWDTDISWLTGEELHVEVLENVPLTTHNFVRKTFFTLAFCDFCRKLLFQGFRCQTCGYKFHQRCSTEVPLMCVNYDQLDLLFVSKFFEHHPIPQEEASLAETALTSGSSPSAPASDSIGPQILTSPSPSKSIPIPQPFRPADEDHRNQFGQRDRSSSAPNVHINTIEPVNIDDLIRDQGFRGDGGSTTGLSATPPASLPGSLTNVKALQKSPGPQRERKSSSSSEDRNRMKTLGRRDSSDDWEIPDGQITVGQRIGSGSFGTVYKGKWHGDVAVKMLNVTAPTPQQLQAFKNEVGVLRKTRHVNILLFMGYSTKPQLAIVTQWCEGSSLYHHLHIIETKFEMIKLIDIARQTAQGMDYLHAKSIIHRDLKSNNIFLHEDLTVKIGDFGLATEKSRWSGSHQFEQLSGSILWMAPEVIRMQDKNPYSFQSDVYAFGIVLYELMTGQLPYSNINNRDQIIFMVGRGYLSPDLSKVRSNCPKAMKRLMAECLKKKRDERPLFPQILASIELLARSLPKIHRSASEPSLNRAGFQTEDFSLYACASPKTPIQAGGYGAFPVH
Sequence of CYP2C19 (P33261 whole entry, the tested form may be a part): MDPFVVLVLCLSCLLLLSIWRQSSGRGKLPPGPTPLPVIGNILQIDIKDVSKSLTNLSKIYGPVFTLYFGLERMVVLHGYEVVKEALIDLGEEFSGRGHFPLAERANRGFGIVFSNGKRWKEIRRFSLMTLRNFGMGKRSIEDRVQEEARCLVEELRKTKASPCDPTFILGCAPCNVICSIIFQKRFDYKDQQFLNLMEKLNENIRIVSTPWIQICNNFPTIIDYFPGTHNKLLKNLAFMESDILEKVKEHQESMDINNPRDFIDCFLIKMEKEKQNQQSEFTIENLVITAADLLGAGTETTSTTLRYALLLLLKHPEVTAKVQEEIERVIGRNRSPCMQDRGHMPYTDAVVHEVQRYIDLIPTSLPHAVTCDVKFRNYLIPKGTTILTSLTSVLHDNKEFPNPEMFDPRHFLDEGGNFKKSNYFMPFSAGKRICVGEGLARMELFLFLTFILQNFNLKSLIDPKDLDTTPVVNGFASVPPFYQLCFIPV

SMILES | Ki [1] [nM] | inhibition at 10 µM [2] [%] | inhibition [3] [%] | inhibition [4] [%] | inhibition [5] [%] | inhibition at 10 µM [6] [%] | inhibition [7] [%] | Papp at 5 h [8] [×10⁻⁶ cm/s] | EC50 [9] [nM] | inhibition [10] [%] | IC50 [11] [nM] | inhibition at 10 µM [12] [%] | inhibition [13] [%] | remaining at 0.5 h, 0.5 µM [14] [%] | Ki [15] [nM] | inhibition [16] [%] | inhibition at 10 µM [17] [%] | Ki [18] [nM] | inhibition [19] [%] | Ki [20] [nM]
CS(=O)(=O)N1CCN(Cc2cn3nc(-c4cnc(N)nc4)nc(N4CCOCC4)c3n2)CC1 | 1.52 | < 25 | < 25 | < 25 | < 25 | < 25 | < 25 | 3.54 | 52.8 | < 25 | > 30000 | < 25 | < 25 | 95 | 388 | < 25 | < 25 | 40.6 | < 25 | 17.9
CS(=O)(=O)N1CCN(Cc2nc3c(N4CCOCC4)nc(-c4cnc(N)nc4)cn3n2)CC1 | 1 | < 25 | < 25 | < 25 | < 25 | < 25 | < 25 | 1.92 | 87.2 | < 25 | > 30000 | < 25 | < 25 | 99 |  | < 25 | < 25 |  | < 25 | 6.3
CS(=O)(=O)N1CCN(Cc2nc3c(N4CCOCC4)nc(-c4cnc(N)nc4)c(Cl)n3n2)CC1 | 5.5 | < 25 | < 25 | < 25 | < 25 | < 25 | < 25 | 0.69 | 68.6 | < 25 | > 30000 | < 25 | < 25 | 97 | 285 | < 25 | < 25 | 42.4 | < 25 | 3.4
CS(=O)(=O)N1CCN(Cc2cc3c(N4CCOCC4)nc(-c4cnc(N)nc4)cn3n2)CC1 | 0.99 | < 25 | < 25 | < 25 | < 25 | < 25 | < 25 | 0.93 | 30.5 | < 25 | > 30000 | < 25 | < 25 | 97 | 49.2 | < 25 | < 25 | 49.1 | < 25 | 7.1

— ChEMBL document CHEMBL4177600, “Identification of novel PI3K inhibitors through a scaffold hopping strategy” (Bioorg Med Chem Lett, 2017)
